Data set [1] deals with T1, Metabotropic glutamate receptor 5 (Rattus norvegicus, UniProt P31424). In words: Positive allosteric modulation of rat mGluR5 expressed in human HEK293 cells assessed as calcium mobilization. In kind it is functional, cell-based. In outline: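 Calcium mobilization in HEK293 cells expressing rat mGlu5, used to obtain functional EC50. pEC50 is the mean of three independent determinations, with coefficient of variation <0.05.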

The target of data set [2] is T1, Metabotropic glutamate receptor 5. In words: Displacement of [3H]methoxyPEPy from rat mGluR5 expressed in human HEK293 cells after 1 hr by scintillation counter. The format is cell-based.
In data set [3] the target is Metabotropic glutamate receptor 5 (Rattus norvegicus) (UniProt P31424). The experiment in a line: Displacement of [3H]methoxyPEPy from rat mGluR5 expressed in human HEK293 cells at 10 uM after 1 hr by scintillation counter. The format is cell-based. An outline of the steps:
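Single-concentration binding to the MPEP site, read as % displacement of [3H]methoxyPEPy at 10 μM test compound. Values are the average of two determinations.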

Data set [4] deals with T2, Metabotropic glutamate receptor 5 (Homo sapiens, UniProt P41594). In words: Positive allosteric modulation of human mGluR5 expressed in HEK293 cells assessed as calcium mobilization. In kind it is functional, cell-based. (Calcium flux is commonly read through the fluorescence of an indicator in the cells.)
Target sequence in this assay (P41594 whole entry): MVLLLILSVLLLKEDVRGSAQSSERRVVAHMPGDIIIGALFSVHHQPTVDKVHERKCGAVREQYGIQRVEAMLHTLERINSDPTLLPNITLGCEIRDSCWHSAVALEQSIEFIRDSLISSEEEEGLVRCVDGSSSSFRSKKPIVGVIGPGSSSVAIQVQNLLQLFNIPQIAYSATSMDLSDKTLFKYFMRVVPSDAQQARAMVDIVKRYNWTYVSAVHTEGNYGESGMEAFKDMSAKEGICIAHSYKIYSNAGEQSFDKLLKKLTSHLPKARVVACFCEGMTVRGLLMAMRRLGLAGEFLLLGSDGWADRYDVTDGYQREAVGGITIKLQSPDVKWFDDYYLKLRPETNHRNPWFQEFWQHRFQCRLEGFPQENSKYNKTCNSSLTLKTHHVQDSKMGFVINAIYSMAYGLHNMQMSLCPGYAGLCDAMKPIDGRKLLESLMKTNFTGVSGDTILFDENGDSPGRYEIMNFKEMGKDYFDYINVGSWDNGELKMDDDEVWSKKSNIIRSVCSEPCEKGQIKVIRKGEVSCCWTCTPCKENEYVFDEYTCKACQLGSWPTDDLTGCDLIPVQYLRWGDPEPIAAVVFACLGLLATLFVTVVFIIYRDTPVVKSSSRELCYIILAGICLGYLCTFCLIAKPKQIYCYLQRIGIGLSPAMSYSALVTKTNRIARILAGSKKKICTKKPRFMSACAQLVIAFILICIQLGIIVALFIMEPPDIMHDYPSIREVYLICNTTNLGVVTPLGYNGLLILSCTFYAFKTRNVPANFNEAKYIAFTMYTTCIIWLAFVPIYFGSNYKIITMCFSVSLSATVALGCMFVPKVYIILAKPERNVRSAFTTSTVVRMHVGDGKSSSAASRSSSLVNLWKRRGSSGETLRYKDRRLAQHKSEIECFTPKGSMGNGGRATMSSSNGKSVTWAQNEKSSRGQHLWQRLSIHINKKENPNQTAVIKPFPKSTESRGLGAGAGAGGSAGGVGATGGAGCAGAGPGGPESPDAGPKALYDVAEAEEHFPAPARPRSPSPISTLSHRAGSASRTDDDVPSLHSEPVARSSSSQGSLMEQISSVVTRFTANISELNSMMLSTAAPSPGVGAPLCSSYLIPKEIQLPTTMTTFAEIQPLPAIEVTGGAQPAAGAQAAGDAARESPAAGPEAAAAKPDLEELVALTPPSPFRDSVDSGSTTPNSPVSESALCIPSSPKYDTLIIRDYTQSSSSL
Data set [5] has as its target T2, Metabotropic glutamate receptor 5. In words: Positive allosteric modulation of human mGlu5 expressed in HEK293 cells relative to glutamate. The format is cell-based.
Target sequence in this assay (P41594 21-1212 limits assumed): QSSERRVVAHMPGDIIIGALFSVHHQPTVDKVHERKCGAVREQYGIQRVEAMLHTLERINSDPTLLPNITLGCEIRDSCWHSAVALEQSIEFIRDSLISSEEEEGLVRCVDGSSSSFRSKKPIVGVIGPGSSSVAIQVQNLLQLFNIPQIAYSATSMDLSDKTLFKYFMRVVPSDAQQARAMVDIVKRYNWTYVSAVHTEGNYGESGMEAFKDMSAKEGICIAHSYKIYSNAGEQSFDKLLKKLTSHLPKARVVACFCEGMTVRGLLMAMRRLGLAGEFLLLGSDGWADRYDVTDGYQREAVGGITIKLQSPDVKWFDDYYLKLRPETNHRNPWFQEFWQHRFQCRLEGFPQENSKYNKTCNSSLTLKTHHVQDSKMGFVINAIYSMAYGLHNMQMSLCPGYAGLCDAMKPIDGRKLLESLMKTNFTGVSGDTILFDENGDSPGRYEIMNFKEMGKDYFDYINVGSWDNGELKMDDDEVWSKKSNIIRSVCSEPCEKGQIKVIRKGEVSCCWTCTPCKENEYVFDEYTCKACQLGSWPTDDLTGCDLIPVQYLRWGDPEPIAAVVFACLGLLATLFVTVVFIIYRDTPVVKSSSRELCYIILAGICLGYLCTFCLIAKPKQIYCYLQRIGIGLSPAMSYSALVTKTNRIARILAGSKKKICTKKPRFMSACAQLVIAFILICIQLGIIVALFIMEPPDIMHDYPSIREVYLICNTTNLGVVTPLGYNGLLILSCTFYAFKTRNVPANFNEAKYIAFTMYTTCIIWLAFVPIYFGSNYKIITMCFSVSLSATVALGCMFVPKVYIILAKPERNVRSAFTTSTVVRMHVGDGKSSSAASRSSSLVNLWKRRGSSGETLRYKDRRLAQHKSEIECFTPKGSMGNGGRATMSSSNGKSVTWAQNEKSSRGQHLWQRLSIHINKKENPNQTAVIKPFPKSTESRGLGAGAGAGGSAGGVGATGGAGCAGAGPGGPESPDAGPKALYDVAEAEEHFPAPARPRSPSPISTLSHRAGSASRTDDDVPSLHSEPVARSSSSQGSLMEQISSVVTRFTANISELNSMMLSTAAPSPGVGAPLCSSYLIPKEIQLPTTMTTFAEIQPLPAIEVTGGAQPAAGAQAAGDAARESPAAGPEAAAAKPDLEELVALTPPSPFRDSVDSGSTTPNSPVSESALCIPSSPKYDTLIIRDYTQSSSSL
Data set [6] in a line: Solubility of the compound in fasted state simulated intestinal fluid. In kind it is physicochemical.
Data set [7] addresses Metabotropic glutamate receptor 1 (Homo sapiens, UniProt Q13255). In words: Positive allosteric modulation of mGluR1.
Data set [8] deals with Metabotropic glutamate receptor 2 (Homo sapiens, UniProt Q14416). In words: Positive allosteric modulation of mGluR2.
Data set [9] concerns the target Metabotropic glutamate receptor 3 (Homo sapiens, UniProt Q14832). The experiment in a line: Positive allosteric modulation of mGluR3.
In data set [10] the target is Metabotropic glutamate receptor 4 (Homo sapiens, UniProt Q14833). The experiment in a line: Positive allosteric modulation of mGluR4.
In data set [11] the target is Metabotropic glutamate receptor 6 (Homo sapiens, UniProt O15303). The experiment in a line: Positive allosteric modulation of mGluR6.
The target in data set [12] is Metabotropic glutamate receptor 7 (Homo sapiens, UniProt Q14831). In words: Positive allosteric modulation of mGluR7.
For data set [13], the target named is Metabotropic glutamate receptor 8 (Homo sapiens, UniProt O00222). The experiment in a line: Positive allosteric modulation of mGluR8.
Data set [14] concerns the target Metabotropic glutamate receptor 5 (Rattus norvegicus) (UniProt P31424). The experiment in a line: Positive allosteric modulation of rat mGlu5 expressed in human HEK293 cells relative to glutamate. In kind it is cell-based.
In data set [15] the test system is Brain. In words: Fraction unbound in rat brain. In kind it is ADME, tissue-based.
The target of data set [16] is Metabotropic glutamate receptor 5 (Rattus norvegicus) (UniProt P31424). The experiment in a line: Positive allosteric modulation of wild type rat mGlu5 expressed in human HEK293 cells assessed as glutamate concentration response curve at 1 uM. The format is cell-based.
A short description of data set [17]: Terminal half life in rat at 1 mg/kg, iv and 10 mg/kg, po. As to conditions: in vivo, read-out: beta t1/2 (converted). In kind it is ADME, organism-based. In outline: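 Non-crossover rat PK study with 1 mg/kg IV dosing and 10 mg/kg PO dosing in 20% β-CD. Plasma clearance and terminal half-life were determined.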
In data set [18] the test system is Rattus norvegicus. The experiment in a line: Volume of distribution at steady state in rat at 10 mg/kg, po. Also on record: dose 10 mg/kg, route oral. The conditions noted are these: in vivo. The format is ADME, organism-based. In outline:
(§1)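 Rats were dosed orally at 10 mg/kg in 20% β-CD. Snapshot drug levels were taken in portal vein, plasma and brain at 0.5, 1.0, 3.0 and 6.0 h. AUC, brain/plasma ratio, Cmax, Tmax and Vss were derived from these levels.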

The subject of the next data set is Plasma. The experiment in a line: AUC in rat plasma at 10 mg/kg, po. In kind it is ADME, organism-based. Also on record: dose 10 mg/kg, route oral. The conditions noted are these: in vivo. An outline of the steps: as §1
A short description of data set [19]: AUC in rat brain at 10 mg/kg, po. In kind it is ADME, organism-based. Also on record: dose 10 mg/kg, route oral. In outline: as §1
For data set [20], the system named is Brain. The experiment in a line: Ratio of AUC in rat brain to AUC in rat plasma at 10 mg/kg, po. In kind it is ADME, organism-based. Also on record: dose 10 mg/kg, route oral. An outline of the steps:
as §1

Data set [21] is described as follows: Cmax in rat brain at 10 mg/kg, po. The format is ADME, organism-based. Details: dose 10 mg/kg, route oral. In outline:
as §1

Data set [22] has as its system Brain. In words: Tmax in rat brain at 10 mg/kg, po. In kind it is ADME, organism-based. Details: dose 10 mg/kg, route oral. The conditions noted are these: in vivo. An outline of the steps:
as §1

The subject of data set [23] is Rattus norvegicus. The experiment in a line: Antipsychotic activity in rat assessed as reversal of amphetamine-induced hyperlocomotion at 100 mg/kg, po. The format is functional, organism-based. Also on record: dose 100 mg/kg. An outline of the steps: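 Rats given amphetamine to induce hyperlocomotion received the test agent orally at 100 mg/kg in 20% β-CD vehicle. Reversal of locomotor activity was measured.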

Data set [24] in a line: Drug uptake in rat brain after 90 mins. The conditions noted are these: read-out: Drug uptake. The format is ADME, tissue-based.
The subject of data set [25] is Metabotropic glutamate receptor 5 (Rattus norvegicus), P31424 [P654F]. In words: Positive allosteric modulation of wild type rat mGlu5 receptor P654F mutant expressed in human HEK293 cells assessed as glutamate concentration response curve at 1 uM. In kind it is cell-based.
Data set [26] concerns Metabotropic glutamate receptor 5 (Rattus norvegicus), P31424 [T780A]. In words: Positive allosteric modulation of wild type rat mGlu5 receptor T780A mutant expressed in human HEK293 cells assessed as glutamate concentration response curve at 1 uM. In kind it is cell-based.
Data set [27] has as its system Metabotropic glutamate receptor 5 (Rattus norvegicus), P31424 [A809V]. In words: Positive allosteric modulation of wild type rat mGlu5 receptor A809V mutant expressed in human HEK293 cells assessed as glutamate concentration response curve at 1 uM. In kind it is cell-based.
Data set [28] can be described thus: Plasma protein binding in rat plasma.
Data set [29] in a line: Plasma protein binding in human plasma.

The structures appear in SMILES notation. The source made the active and inactive calls. The rule behind the calls is not given here.

Usually Ki stands for a measure of affinity in units of concentration, obtained from inhibition or displacement. By Emax is commonly meant the size of the effect at its maximum, as opposed to the concentration needed. One may read the solubility as how much of the substance goes into solution per volume. In general, AUC refers to the area under the concentration-time curve, a measure of exposure. A higher AUC goes with more exposure. For orientation: Cmax means the highest concentration seen after dosing. As a reminder, the Tmax is the time from dosing to the highest level.

T1 sequence (P31424 whole entry): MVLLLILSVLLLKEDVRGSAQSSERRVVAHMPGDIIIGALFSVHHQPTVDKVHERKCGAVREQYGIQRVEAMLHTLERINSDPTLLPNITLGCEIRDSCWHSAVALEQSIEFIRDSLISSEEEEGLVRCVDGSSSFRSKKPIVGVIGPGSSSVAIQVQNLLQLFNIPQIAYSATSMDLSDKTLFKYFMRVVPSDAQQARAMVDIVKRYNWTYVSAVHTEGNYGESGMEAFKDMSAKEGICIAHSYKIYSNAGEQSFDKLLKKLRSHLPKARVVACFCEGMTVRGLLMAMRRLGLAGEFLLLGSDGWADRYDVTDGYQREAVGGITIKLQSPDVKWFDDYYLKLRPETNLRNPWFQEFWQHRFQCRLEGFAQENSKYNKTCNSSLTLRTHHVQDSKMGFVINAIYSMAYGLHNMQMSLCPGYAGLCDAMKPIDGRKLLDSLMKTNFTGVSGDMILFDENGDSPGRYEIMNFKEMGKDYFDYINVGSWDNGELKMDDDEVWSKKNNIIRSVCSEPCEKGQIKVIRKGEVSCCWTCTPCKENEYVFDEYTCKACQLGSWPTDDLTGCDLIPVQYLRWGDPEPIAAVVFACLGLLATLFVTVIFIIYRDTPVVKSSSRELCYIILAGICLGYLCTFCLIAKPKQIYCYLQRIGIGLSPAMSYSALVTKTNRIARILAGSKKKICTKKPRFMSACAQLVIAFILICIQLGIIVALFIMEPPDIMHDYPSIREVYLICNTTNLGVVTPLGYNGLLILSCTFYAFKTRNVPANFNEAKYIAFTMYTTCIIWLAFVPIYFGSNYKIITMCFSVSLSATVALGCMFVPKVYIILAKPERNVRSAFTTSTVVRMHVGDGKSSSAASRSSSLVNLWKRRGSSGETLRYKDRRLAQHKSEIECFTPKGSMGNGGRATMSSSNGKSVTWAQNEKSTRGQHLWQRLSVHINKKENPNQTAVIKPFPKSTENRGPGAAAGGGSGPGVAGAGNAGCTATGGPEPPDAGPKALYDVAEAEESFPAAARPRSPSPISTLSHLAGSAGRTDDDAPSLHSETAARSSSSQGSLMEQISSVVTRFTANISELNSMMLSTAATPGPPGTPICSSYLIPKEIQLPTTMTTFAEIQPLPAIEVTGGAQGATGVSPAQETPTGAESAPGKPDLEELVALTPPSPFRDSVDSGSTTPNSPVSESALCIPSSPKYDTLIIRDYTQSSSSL
Sequence of Metabotropic glutamate receptor 5 (Rattus norvegicus) (P31424 21-1203 limits assumed): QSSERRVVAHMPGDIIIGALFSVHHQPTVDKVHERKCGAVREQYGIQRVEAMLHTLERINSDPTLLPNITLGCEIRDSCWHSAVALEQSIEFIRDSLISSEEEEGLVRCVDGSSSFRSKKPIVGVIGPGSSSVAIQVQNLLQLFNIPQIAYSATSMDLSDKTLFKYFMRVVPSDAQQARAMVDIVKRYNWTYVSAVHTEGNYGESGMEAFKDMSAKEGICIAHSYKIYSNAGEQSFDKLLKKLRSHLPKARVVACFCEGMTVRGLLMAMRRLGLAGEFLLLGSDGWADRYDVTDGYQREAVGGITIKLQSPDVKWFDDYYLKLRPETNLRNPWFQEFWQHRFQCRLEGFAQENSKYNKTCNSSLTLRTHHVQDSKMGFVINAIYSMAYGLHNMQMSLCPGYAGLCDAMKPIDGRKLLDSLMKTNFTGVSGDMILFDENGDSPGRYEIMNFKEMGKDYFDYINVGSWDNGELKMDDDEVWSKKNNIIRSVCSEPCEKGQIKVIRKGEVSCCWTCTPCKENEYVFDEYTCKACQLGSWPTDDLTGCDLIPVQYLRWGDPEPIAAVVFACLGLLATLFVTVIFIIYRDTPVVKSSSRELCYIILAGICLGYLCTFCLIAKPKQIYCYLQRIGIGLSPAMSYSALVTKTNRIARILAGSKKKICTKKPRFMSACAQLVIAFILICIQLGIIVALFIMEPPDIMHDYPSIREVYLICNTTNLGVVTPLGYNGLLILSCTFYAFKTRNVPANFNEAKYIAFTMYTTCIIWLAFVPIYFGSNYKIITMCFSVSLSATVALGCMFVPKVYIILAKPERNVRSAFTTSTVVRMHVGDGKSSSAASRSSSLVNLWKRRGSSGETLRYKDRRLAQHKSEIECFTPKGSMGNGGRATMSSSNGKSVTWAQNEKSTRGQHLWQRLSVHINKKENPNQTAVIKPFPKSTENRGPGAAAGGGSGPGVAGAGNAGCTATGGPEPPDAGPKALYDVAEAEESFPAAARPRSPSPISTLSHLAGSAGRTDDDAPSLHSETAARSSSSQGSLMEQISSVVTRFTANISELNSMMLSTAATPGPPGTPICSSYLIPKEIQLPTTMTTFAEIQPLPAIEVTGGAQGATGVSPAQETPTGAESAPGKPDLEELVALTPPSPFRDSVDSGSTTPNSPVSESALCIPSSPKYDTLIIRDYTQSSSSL
Sequence of Metabotropic glutamate receptor 5 (Rattus norvegicus), P31424 [P654F] (P31424 whole entry P654F): as the sequence (P31424 whole entry) above, with P654F counted along it
Sequence of Metabotropic glutamate receptor 5 (Rattus norvegicus), P31424 [A809V] (P31424 whole entry A809V): as the sequence (P31424 whole entry) above, with A809V counted along it
Sequence of Metabotropic glutamate receptor 5 (Rattus norvegicus), P31424 [T780A] (P31424 whole entry T780A): as the sequence (P31424 whole entry) above, with T780A counted along it

Take `O=C(NC1CCOCC1)c1ccc(OCc2ccccc2)nc1`: in [1] (read-out: EC50), the EC50 is 3810 nM.

For the compound `O=C(NC1CCOCC1)c1ccc(OCc2cccc(F)c2)nc1`, the EC50 in [1] (read-out: pEC50 (converted)) is 1620 nM.

For `O=C(NC1CCC1)c1ccc(C#Cc2cccc(F)c2)nc1`, the EC50 in data set [1] (read-out: EC50) was determined as 16 nM. In [2], this compound showed a Ki of 195 nM.

On to `CCCCOc1ccc(C(=O)Nc2ccc(F)cc2F)cn1`, for which the EC50 in data set [1] (read-out: EC50) is 725 nM. In addition, the Activity in data set [3] came out at 5%.

Consider `CCCC(C)Oc1ccc(C(=O)NC2CCCCC2)cn1` (stereo unspecified), for which the EC50 result in data set [1] (hek293) is on record as “Not Active”.

Regarding `O=C(N[C@@H](C1CC1)C(F)(F)F)c1ccc(OCc2cccc(F)c2)nc1`, the EC50 in [1] (read-out: EC50) was 83 nM; in data set [1] (read-out: pEC50 (converted)), 85.1 nM.

As for `O=C(NC1CCCCC1)c1ccc(OCc2cccc(F)c2)nc1`, the EC50 in [1] (read-out: EC50) was 29 nM.

With `CCCCOc1ccc(C(=O)NC2CCCCC2)cc1`, the EC50 in data set [1] (read-out: EC50) worked out at 607 nM. The Activity in data set [3] worked out at 12%.

For `CCCCOc1ccc(C(=O)Nc2ccc(F)cn2)cn1`, the EC50 in [1] (read-out: EC50) stood at 1900 nM. In [3], this compound displayed an Activity of 9.5%.

Turning to `O=C(NC1CCC1)c1ccc(OCc2ccccc2)nc1`, the EC50 in [1] (read-out: EC50) amounted to 297 nM.

For the compound `CCCOc1ccc(C(=O)NC2CCCCC2)cn1`, in data set [1] (hek293), the EC50 entry was “Not Active”.

As to `CC(C)(C)NC(=O)c1ccc(OCc2cccc(F)c2)nc1`, the EC50 in data set [1] (read-out: EC50) is 136 nM.

In the case of `CCCCOc1ccc(C(=O)NC2CCC2)cc1`, in data set [1] (read-out: EC50), the EC50 worked out at 5170 nM. Further, the Activity in data set [3] came to 6.5%.

In the case of `C[C@@H](NC(=O)c1ccc(OCc2cccc(F)c2)cc1)C(C)(C)C`, in [4], the EC50 is 180 nM. For the same compound, in data set [5], the maximum response (Emax) stood at 70%.

Take `O=C(NC1CCCCC1)c1ccc(OCc2ccc(F)cc2)nc1`: the EC50 in [1] (read-out: EC50) stood at 251 nM.

With `CC(C)CCOc1ccc(C(=O)NC2CCCCC2)cn1`, the EC50 in [1] (read-out: EC50) is 1140 nM.

For the compound `CCCCCOc1ccc(C(=O)NC2CCCCC2)cn1`, in data set [1] (read-out: EC50), the EC50 was 449 nM.

In the case of `CCCCOc1ccc(C(=O)Nc2ncc(F)cc2F)cc1`, the EC50 in [1] (read-out: EC50) is over 10000 nM. Besides, the Activity in [3] came to 0%.

Consider `O=C(NC1COC1)c1ccc(OCc2cccc(F)c2)nc1`, for which, in [1] (hek293), the EC50 result is given as “Not Active”.

As to `CCCCOc1ccc(C(=O)NC2CCCCC2)cn1`, the EC50 in [1] (read-out: EC50) is 2490 nM. The Activity in data set [3] was 27%.

Take `C[C@H](NC(=O)c1ccc(OCc2cccc(F)c2)nc1)C1CCCCC1`: the EC50 in [1] (read-out: EC50) was determined as 167 nM.

For `O=C(NC1CCC1)c1ccc(OCc2cccc(F)c2)nc1`, the EC50 in data set [1] (read-out: EC50) amounted to 300 nM.

For `CCCCOc1ccc(C(=O)N(C)c2ccc(F)cc2F)cc1`, the EC50 entry in data set [1] (hek293) is given as “Not Active”.

Turning to `C[C@@H](NC(=O)c1ccc(OCc2cccc(F)c2)nc1)C1CCCCC1`, the EC50 in [1] (read-out: EC50) came out at 15 nM.

In the case of `O=C(NC1CCCCC1)c1ccc(OCC2CC2)nc1`, the EC50 entry in [1] (hek293) was “Not Active”.

Compound `C[C@@H](NC(=O)c1ccc(OCc2cccc(F)c2)nc1)C(C)(C)C` gave a solubility in data set [6] of under 20 µg/mL. Also, in data set [2], the inhibition constant Ki turned out to be 153 nM. Moreover, the EC50 in data set [4] is 70 nM; in data set [7] it was over 10 µM; in data set [8] it was over 10 µM; in data set [9], over 10 µM; in [10] it was over 10 µM; in data set [11], over 10 µM. The EC50 in data set [12] and in data set [13] was over 10 µM each time. Moreover, the figures for the Emax in data set [14] and in [5] were 83% and 86%, respectively. The fold change (FC) in data set [14] came out at 8.2; in data set [5], 10; in data set [16], 5. The Fu in the data set with Brain [15] came to 1%. Further, the half-life in data set [17] was 300 min. In the data set on Rattus norvegicus [18], this compound registered a Vdss of 2.3 L/kg. Also, the results for the AUC (with Plasma; in [19]) were 23 µM·h and 1.2 µM·h, respectively. The “Ratio AUC” value with Brain [20] amounted to 0.05. The Cmax in [21] was determined as 435 nM. The time to peak (Tmax) with Brain [22] was 30 min. Further, the result in the data set with Rattus norvegicus [23] was Active. Further, the concentration at 1.5 h in data set [24] worked out at 7.4 µM. Also, the result in data set [25], in [26] and in data set [27] was inactive. Further, the PPB in data set [28] and in data set [29] was at least 0.99 each time.

On to `O=C(NC1CCCCC1)c1ccc(OCC2CCCC2)nc1`, for which the EC50 in data set [1] (read-out: EC50) came to 446 nM. Further, in [3], the Activity was determined as 0%.

For `CCC(C)COc1ccc(C(=O)NC2CCCCC2)cn1` (racemic), in [1] (read-out: EC50), the EC50 amounted to 1080 nM.

With `O=C(NC1CCCCC1)c1ccc(OCc2ccccc2)nc1`, the EC50 in data set [1] (read-out: EC50) was 34 nM. The Activity in data set [3] is 21%.

With `CCCCOc1ccc(C(=O)Nc2ccc(F)cc2F)cc1`, the EC50 in data set [1] (hek293, read-out: EC50) was 33 nM. In [2], this compound showed a Ki of over 100000 nM.

The record behind these values is ChEMBL document CHEMBL2150846, “Optimization of an ether series of mGlu5 positive allosteric modulators: molecular determinants of MPEP-site interaction crossover” (Bioorg Med Chem Lett, 2012).
